Legend:
healthy participants [1] = type: in vivo, human; conditions: moxifloxacin 400 mg single dose
[2] = Plasma pharmacokinetics, part 2 main QTc study; type: in vivo, human; conditions: human, plasma, oral, 400 mg
Outline: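 Moderate-fat meal 30 min before each dose. Plasma sampled predose on Days 1, 5, 6 and 7, and on Day 7 at 0.5–24 h postdose. Test compound assayed by validated UHPLC-MS/MS (3.00–1000 ng mL−1).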

healthy participants [3] = assay: Safety assessments; type: in vivo, human; conditions: part 2, Moxifloxacin 400 mg (N = 40)
Outline: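 Part 2 healthy participants confined from Day −2 of period 1 to Day 9 of period 4. […] AEs monitored throughout, recording duration, severity, causality and outcome, alongside safety ECGs, laboratory tests, physical examination and vital signs.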

QT interval = conditions: supratherapeutic vs therapeutic doses; cited from earlier work

In the case of `COc1c(N2C[C@@H]3CCCN[C@@H]3C2)c(F)cc2c(=O)c(C(=O)O)cn(C3CC3)c12` [Moxifloxacin, moxifloxacin, reference compound], the “Observations of ΔQTcF >30 ms” value (healthy participants [1]) is reported as “no participants”, the Cmax [2] is reported as 1960 ng/mL and the Tmax [2] is reported as 4 h. For the same molecule, the “AE: Abdominal pain” value (healthy participants [3]) was 1 (3) n (%), the “AE: Acne” value (healthy participants [3]) was 0 n (%) and the “AE: Diarrhea” value (healthy participants [3]) was 0 n (%). For the same molecule, the “AE: Gastrointestinal disorders” value (healthy participants [3]) was 2 (5) n (%), the “AE: General disorders and administration site conditions” value (healthy participants [3]) was 1 (3) n (%) and the “AE: Immune system disorders” value (healthy participants [3]) was 1 (3) n (%). The “AE: Infections and infestations” value (healthy participants [3]) was 0 n (%), the “AE: Maculopapular rash” value (healthy participants [3]) was 0 n (%) and the “AE: Medical device site dermatitis” value (healthy participants [3]) was 0 n (%). The “AE: Nausea” value (healthy participants [3]) was 0 n (%), the “AE: Nervous system disorders” value (healthy participants [3]) was 2 (5) n (%) and the “AE: Renal and urinary disorders” value (healthy participants [3]) was 1 (3) n (%). For the same molecule, the “AE: Reproductive system and breast disorders” value (healthy participants [3]) was 0 n (%), the “AE: Respiratory, thoracic, and mediastinal disorders” value (healthy participants [3]) was 0 n (%) and the “AE: Skin and subcutaneous tissue disorders” value (healthy participants [3]) was 0 n (%). For the same molecule, the “AE: Vessel puncture site pain” value (healthy participants [3]) was 1 (3) n (%), the “Any AE” value (healthy participants [3]) was 4 (10) n (%) and the “Any drug-related AE” value (healthy participants [3]) was 2 (5) n (%). For the same molecule, the “Drug-related AE: Abdominal pain” value (healthy participants [3]) was 1 (3) n (%), the “Drug-related AE: Acne” value (healthy participants [3]) was 0 n (%) and the “Drug-related AE: Diarrhea” value (healthy participants [3]) was 0 n (%). The “Drug-related AE: Fatigue” value (healthy participants [3]) was 0 n (%), the “Drug-related AE: Gastrointestinal disorders” value (healthy participants [3]) was 1 (3) n (%) and the “Drug-related AE: General disorders and administration site conditions” value (healthy participants [3]) was 0 n (%). For the same molecule, the “Drug-related AE: Maculopapular rash” value (healthy participants [3]) was 0 n (%), the “Drug-related AE: Nausea” value (healthy participants [3]) was 0 n (%) and the “Drug-related AE: Pruritus” value (healthy participants [3]) was 0 n (%). For the same molecule, the “Drug-related AE: Renal and urinary disorders” value (healthy participants [3]) was 1 (3) n (%), the “Drug-related AE: Skin and subcutaneous tissue disorders” value (healthy participants [3]) was 0 n (%) and the “Drug-related AE: Urinary hesitation” value (healthy participants [3]) was 1 (3) n (%). The “Any drug-related AE” value (healthy participants [3]; listed as moxifloxacin) was 2 n (%).
For `COc1cnc(-n2cnc(C)n2)c2c1c(C(=O)C(=O)N1CCN(C(=O)c3ccccc3)CC1)cn2COP(=O)(O)O` [fostemsavir], the QT prolongation (QT interval) is listed as “QT prolongation with supratherapeutic doses but not therapeutic doses”.
For `Cc1cc(/C=C/C#N)cc(C)c1Nc1ccnc(Nc2ccc(C#N)cc2)n1` [rilpivirine], the QT prolongation (QT interval) is listed as “QT prolongation with supratherapeutic doses but not therapeutic doses”.

— PMC10644204 (Pharmacology Research & Perspectives, 2023)
